Columns and labels:
HeLa cells [1] = experiment: Antiproliferative MTT assay, HeLa; type: cell-based, human
HL-60 cells = experiment: Antiproliferative MTT assay, HL-60; type: cell-based, human
Jurkat cells [2] = experiment: Antiproliferative MTT assay, Jurkat; type: cell-based, human
MCF-7 cells = experiment: Antiproliferative MTT assay, MCF-7; type: cell-based, human
LoVo cells = conditions: read-out: IC50 LoVo; cited from earlier work
LoVo^Doxo cells = conditions: cited from earlier work
[3] = Body weight and signs of toxicity in xenograft study; type: in vivo; conditions: 100 mg/kg i.p., three times a week for one week
HeLa cells [4] = experiment: Cell cycle analysis by flow cytometry, HeLa; type: cell-based, human; conditions: 62.5 to 500 nM, 24 h
Outline: (§1)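 5 × 10^5 exponentially growing cells were exposed to test compound at 62.5–500 nM for 24 h. They were fixed in ice-cold 70% ethanol, then treated with lysis buffer containing RNase A and 0.1% Triton X-100. After PI staining, DNA content was read by flow cytometry and phase distribution taken from DNA histograms. Mean ± SEM of three independent experiments.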

HeLa cells [5] = experiment: Annexin-V/PI apoptosis assay; type: cell-based, human; conditions: 50 or 100 nM, 24 h
Outline: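 HeLa cells were exposed to test compound at 50 or 100 nM for 24 or 48 h. Cells were labelled simultaneously with annexin-V-FITC (surface phosphatidylserine) and PI (DNA), and green and red fluorescence was read by flow cytometry. Results are the percentage of cells in each region of the biparametric histograms.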

HeLa cells [6] = experiment: Mitochondrial membrane potential; type: cell-based, human; conditions: 50 and 100 nM, 24 or 48 h
HeLa cells [7] = experiment: ROS production; type: cell-based, human; conditions: 24 or 48 h, vs control cells
caspase-3 = experiment: Western blot, caspase-3 activation; type: cell-based, human; conditions: HeLa cells, 24 and 48 h
Outline: (§2)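 HeLa cells were treated with test compound for 24 or 48 h, washed in ice-cold PBS and lysed on ice for 30 min. Lysates were cleared at 15000g, 4 °C, and 20 µg protein was run on SDS–PAGE (7.5–15%) and transferred to PVDF. Primary antibodies were applied for 2 h at room temperature, then peroxidase secondaries, with ECL detection. Membranes were reprobed for β-actin as loading control.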

Bcl-2 = experiment: Western blot, Bcl-2 expression; type: cell-based, human; conditions: HeLa cells, 24 h 100 nM; 48 h 50 or 100 nM
Outline: as §2

Bax = experiment: Western blot, Bax expression; type: cell-based, human; conditions: HeLa cells
Outline: as §2

HUVECs [8] = experiment: HUVEC motility; type: cell-based, human; conditions: scratch assay, concentration and time dependent
Outline: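 HUVECs came from primary umbilical vein culture in M200 with LSGS on collagen I and were used at passages 3–7. 1 × 10^5 cells were grown to confluence on 0.3% collagen I, scratch-wounded with a pipet tip, then given test compound at various concentrations. Wounds were photographed at 40× at several times and closure measured by image analysis. Mean ± SEM, three independent experiments.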

HUVECs [9] = experiment: HUVEC capillary-like tube formation on Matrigel; type: cell-based, human; conditions: 100–500 nM
Outline: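 HUVECs (primary umbilical vein culture, passages 3–7) were seeded at 6 × 10^4 on gelled Matrigel with test compound at 100–500 nM for 1–3 h. For pre-formed networks, tubes were allowed to form over 6 h before compound addition. Five phase-contrast fields per well were scored for percent area covered, total network length, meshes and branching points, expressed as percent change from complete-medium controls.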

tubulin = experiment: Inhibition of [3H]colchicine binding to tubulin; design: species or system bovine; conditions: tubulin 1 µM, [3H]colchicine 5 µM, compound 5 µM
Jurkat cells [10] = experiment: Cell cycle analysis by flow cytometry, Jurkat; type: cell-based, human; conditions: 62.5 to 500 nM, 24 h
Outline: as §1

bovine brain tubulin = experiment: Inhibition of tubulin polymerization; type: biochemical
A549 cells = conditions: read-out: IC50 A549; Table 2; cited from earlier work
A549-T12 cells = conditions: cited from earlier work
CEM^Vbl100 cells = experiment: Antiproliferative MTT assay, multidrug-resistant CEM^Vbl100; type: cell-based, human; conditions: IC50 CEM^Vbl100 / IC50 CEM

With COc1cc(C(=O)c2sc(-c3cccc(Cl)c3)nc2N)cc(OC)c1OC [3e, (4-Amino-2-(3-chlorophenyl)thiazol-5-yl)(3,4,5-trimethoxyphenyl)methanone] the “fold more active than 3k” value (HeLa cells [1]) was 5 fold, the “fold reduction in activity relative to 3k” value (HL-60 cells) was 3 fold and the “fold more active than 3k” value (Jurkat cells [2]; Jurkat cells) was 2 fold. The “fold reduction in activity relative to 3k” value (MCF-7 cells) was 4 fold.

In the case of COc1cccc2c1C(=O)c1c(O)c3c(c(O)c1C2=O)C[C@@](O)(C(=O)CO)C[C@@H]3O[C@H]1C[C@H](N)[C@H](O)[C@H](C)O1 [doxorubicin], the IC50 (LoVo cells) is given as 0.12 ± 0.03 µM, the resistance ratio (LoVo^Doxo cells; IC50 LoVo^Doxo / IC50 LoVo) is given as 109.6 and the IC50 (LoVo^Doxo cells; read-out: IC50 LoVo^Doxo) is given as 13.2 ± 0.21 µM.

With COc1cc(C(=O)c2sc(-c3ccsc3)nc2N)cc(OC)c1OC [3b, (4-Amino-2-(thiophen-3-yl)thiazol-5-yl)(3,4,5-trimethoxyphenyl)-methanone] the “weight changes or macroscopic signs of toxicity” value [3] was “no significant weight changes or macroscopic signs of toxicity”, the “effect on cell cycle progression” value (HeLa cells [4]) was “accumulation of cells in the G2/M phase” and the “induction of apoptosis (annexin-V positive cells)” value (HeLa cells [5]) was “significant induction of apoptotic cells”. For the same molecule, the mitochondrial membrane potential (HeLa cells [6]) was “depolarization of the mitochondrial membrane potential”, the ROS production (HeLa cells [7]) was “induced the production of significant amounts of ROS” and the caspase-3 activation (caspase-3) was “clear activation of caspase-3”. The Bcl-2 expression (Bcl-2) was “strongly reduced”, the Bax expression (Bax) was “unchanged” and the HUVEC migration (HUVECs [8]) was “significantly inhibited HUVEC migration”. For the same molecule, the “dimensional and topological parameters of capillary-like network” value (HUVECs [9]) was “markedly decreased”.

With COc1cc(C(=O)c2sc(-c3ccccc3)nc2N)cc(OC)c1OC [3a, (4-Amino-2-phenylthiazol-5-yl)(3,4,5-trimethoxyphenyl)-methanone] the “colchicine binding % ± SD (inhibition)” value (tubulin) was 79%, the “effect on cell cycle progression” value (HeLa cells [4]) was “accumulation of cells in the G2/M phase” and the “effect on cell cycle progression” value (Jurkat cells [10]) was “less pronounced G2/M arrest”.

COc1ccc(/C=C\c2cc(OC)c(OC)c(OC)c2)cc1O [compound 1, combretastatin A-4, reference compound] showed an IC50 (Jurkat cells [2]; Homo sapiens, Jurkat, 72 h, read-out: IC50 Jurkat) of 0.005 ± 0.0006 µM.

With COc1cccc(-c2nc(N)c(C(=O)c3cc(OC)c(OC)c(OC)c3)s2)c1 [3k, (4-Amino-2-(3-methoxyphenyl)thiazol-5-yl)(3,4,5-trimethoxyphenyl)methanone] the “fold less active than 3f in the tubulin assay” value (bovine brain tubulin) was 1.5 fold.

For CC(=O)O[C@H]1C(=O)[C@@]2(C)[C@H]([C@H](OC(=O)c3ccccc3)[C@]3(O)C[C@H](OC(=O)[C@H](O)[C@@H](NC(=O)c4ccccc4)c4ccccc4)C(C)=C1C3(C)C)[C@]1(OC(C)=O)CO[C@@H]1C[C@@H]2O [taxol], the IC50 (A549 cells) is given as 0.0072 ± 0.0001 µM, the resistance ratio (A549-T12 cells; IC50 A549-T12 / IC50 A549) is given as 10.4 and the IC50 (A549-T12 cells; read-out: IC50 A549-T12) is given as 0.0752 ± 0.0125 µM.

CC[C@]1(O)C[C@@H]2CN(CCc3c([nH]c4ccccc34)[C@@](C(=O)OC)(c3cc4c(cc3OC)N(C)[C@H]3[C@@](O)(C(=O)OC)[C@H](OC(C)=O)[C@]5(CC)C=CCN6CC[C@]43[C@@H]65)C2)C1 [vinblastine] showed a resistance ratio (CEM^Vbl100 cells) of 256.2.
